In ChEMBL document CHEMBL3272313, “3-Hydroxy-17-aralkylmorphinans as potential opiate receptor-site-directed alkylating agents” (J Med Chem, 1977):
Calls of active or inactive are those of the source. No cut-off for these calls is given here.

Tests used:
[1] = tested on: Mus musculus; test: Analgesic activity in sc dosed Swiss-Webster mouse after 30 mins; format: functional; details: 0.5 h
[2] = tested on: Mus musculus; test: Analgesic activity in Swiss-Webster mouse assessed as time required for sustainance of activity at 100 mg/kg, sc; format: functional; details: route subcutaneous
[3] = tested on: Mus musculus; test: Inhibition of morphine sulfate-induced analgesic activity in Swiss-Webster mouse at 100 mg/kg, sc after 1 hr; format: functional, organism-based; parameters: dose 100 mg/kg
Outline: (§1)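 Male Swiss-Webster mice, 20–25 g. Challenge was 10 mg/kg morphine sulfate in 8–10 mice, read by the modified D'Amour–Smith test. Where block was seen, morphine ED50 (95% limits) was found by Litchfield–Wilcoxon.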

[4] = organism: Mus musculus; test: Narcotic agonist activity in morphine-dependent mouse assessed as suppression of abstinence; format: functional, organism-based
Outline: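 Single-dose suppression test in morphine-dependent mice after withdrawal (method of Takemori et al.); compound given sc.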

[5] = tested on: Mus musculus; test: Analgesic activity in sc dosed Swiss-Webster mouse time of peak effect; format: functional
[6] = tested on: Mus musculus; test: Analgesic activity in Swiss-Webster mouse assessed as time required for sustainance of activity at 20 mg/kg, sc; format: functional; details: route subcutaneous
[7] = tested on: Mus musculus; test: Inhibition of morphine sulfate-induced analgesic activity in Swiss-Webster mouse at 100 mg/kg, sc after 2 hrs; format: functional, organism-based; parameters: dose 100 mg/kg; outline: as §1
[8] = tested on: Mus musculus; test: Analgesic activity in Swiss-Webster mouse at 2 mg/kg, sc in presence of naloxone; format: functional, organism-based; parameters: dose 2 mg/kg
Outline: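 Mice were pretreated with naloxone, then given blocker 2 mg/kg sc. After 2 h, when the naloxone effect had ended, morphine analgesia was tested in the same animals (modified D'Amour–Smith). Counts are responders per 10 mice.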

[9] = target: T1, Opioid receptors; mu/kappa/delta (Homo sapiens, UniProt P41145+P41143+P35372); test: Displacement of [3H]naloxone from opiate receptor (unknown origin) after 10 mins
T1 sequence (P35372 whole entry, looked up): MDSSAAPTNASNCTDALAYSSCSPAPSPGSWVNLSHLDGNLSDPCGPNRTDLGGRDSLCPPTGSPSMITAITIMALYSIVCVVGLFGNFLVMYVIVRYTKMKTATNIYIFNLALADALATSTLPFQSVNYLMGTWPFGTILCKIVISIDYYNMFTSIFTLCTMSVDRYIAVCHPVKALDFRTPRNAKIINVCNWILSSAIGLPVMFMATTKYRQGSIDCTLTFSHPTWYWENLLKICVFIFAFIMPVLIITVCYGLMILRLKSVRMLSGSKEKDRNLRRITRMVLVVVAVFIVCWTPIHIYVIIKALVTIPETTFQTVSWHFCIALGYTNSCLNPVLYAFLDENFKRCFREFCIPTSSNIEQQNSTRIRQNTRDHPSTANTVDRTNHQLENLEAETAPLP
T1 sequence (P41143 whole entry, looked up): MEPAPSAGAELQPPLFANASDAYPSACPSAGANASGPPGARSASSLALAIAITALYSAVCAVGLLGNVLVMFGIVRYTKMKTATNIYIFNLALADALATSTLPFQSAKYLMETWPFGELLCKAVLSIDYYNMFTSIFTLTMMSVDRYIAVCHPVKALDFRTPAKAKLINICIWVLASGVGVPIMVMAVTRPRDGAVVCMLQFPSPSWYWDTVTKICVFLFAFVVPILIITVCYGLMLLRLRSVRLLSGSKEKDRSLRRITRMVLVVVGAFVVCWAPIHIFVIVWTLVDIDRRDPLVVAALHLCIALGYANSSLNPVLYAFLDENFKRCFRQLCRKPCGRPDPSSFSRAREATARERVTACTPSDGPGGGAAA
T1 sequence (P41145 whole entry, looked up): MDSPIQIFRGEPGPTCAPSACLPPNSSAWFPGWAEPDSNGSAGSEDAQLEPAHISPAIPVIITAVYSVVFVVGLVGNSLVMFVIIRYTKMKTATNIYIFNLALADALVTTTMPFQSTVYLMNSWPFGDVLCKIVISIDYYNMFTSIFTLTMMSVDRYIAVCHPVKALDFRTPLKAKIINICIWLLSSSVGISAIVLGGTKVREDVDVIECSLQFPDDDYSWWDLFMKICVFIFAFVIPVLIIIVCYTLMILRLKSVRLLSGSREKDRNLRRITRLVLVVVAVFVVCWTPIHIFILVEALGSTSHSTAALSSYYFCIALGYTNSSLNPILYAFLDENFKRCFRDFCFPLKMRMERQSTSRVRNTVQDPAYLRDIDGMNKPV

[10] = target: T1, Opioid receptors; mu/kappa/delta; test: Displacement of [3H]naloxone from opiate receptor (unknown origin) after 10 mins in presence of NaCl
Outline: (§2)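 [3H]naloxone 1.5×10^-9 M bound to a brain homogenate (Pert–Snyder method as modified by Pasternak, with a preincubation step), 10 min incubation. Run with and without 100 mM NaCl. Stereospecific binding was defined with 1×10^-6 M levallorphan. IC50 is the concentration giving 50% inhibition of stereospecific binding, and the ratio is IC50 with NaCl over IC50 without.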

[11] = target: T1, Opioid receptors; mu/kappa/delta; test: Ratio of IC50 for opiate receptor (unknown origin) after 10 mins in presence of NaCl to IC50 for opiate receptor (unknown origin) after 10 mins; outline: as §2
[12] = tested on: Mus musculus; test: Ratio of morphine ED50 to compound ED50 for sc dosed Swiss-Webster mouse; format: functional
[13] = tested on: Mus musculus; test: Analgesic activity in Swiss-Webster mouse assessed as time required for sustainance of activity at 2 mg/kg, sc; format: functional; details: route subcutaneous
[14] = tested on: Mus musculus; test: Inhibition of morphine sulfate-induced analgesic activity in Swiss-Webster mouse at 2 to 32 mg/kg, sc after 2 to 4 hrs; format: functional, organism-based
Outline: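 Male Swiss-Webster mice received the maleimide blocker sc at 2, 8 or 32 mg/kg (40% propylene glycol). Morphine sulfate dose-response was run after reaction time returned to control (2, 3 or 4 h). Morphine ED50 and 95% limits were taken by Litchfield–Wilcoxon, and curve slopes were compared.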

[15] = tested on: Mus musculus; test: Analgesic activity in Swiss-Webster mouse assessed as time required for sustainance of activity at 350 mg/kg, sc; format: functional; details: route subcutaneous
[16] = tested on: Mus musculus; test: Inhibition of morphine sulfate-induced analgesic activity in Swiss-Webster mouse at 350 mg/kg, sc after 2 hrs; format: functional, organism-based; parameters: dose 350 mg/kg; outline: as §1
[17] = tested on: Mus musculus; test: Analgesic activity in Swiss-Webster mouse assessed as time required for sustainance of activity at 15 mg/kg, sc; format: functional; details: route subcutaneous

O=C(CBr)Nc1ccc(CCCN2CC[C@]34CCCC[C@H]3[C@H]2Cc2ccc(O)cc24)cc1
ED50 [1]: > 100 mg/kg
Time [2]: 1 h
inhibition [3]: Active

CCOC(=O)/C=C/C(=O)Nc1cccc(CCN2CC[C@]34CCCC[C@H]3[C@H]2Cc2ccc(O)cc24)c1
inhibition [4]: Active
ED50 [1]: 5.6 mg/kg
Time [5]: 60 min
Time [6]: 3 h

CCOC(=O)/C=C/C(=O)Nc1ccc(CCCN2CC[C@]34CCCC[C@H]3[C@H]2Cc2ccc(O)cc24)cc1
ED50 [1]: 28.4 mg/kg
Time [5]: 30 min
Time [2]: 2 h
inhibition [7]: Active

Br.CC1C2Cc3ccc(O)cc3C1(C)CCN2CCc1ccccc1 (configuration not stated) [PHENAZOCINE HYDROBROMIDE]
ED50 [1]: 0.53 mg/kg
Time [5]: 30 min

CCOC(=O)CCC(=O)Nc1ccccc1CCCN1CC[C@]23CCCC[C@H]2[C@H]1Cc1ccc(O)cc13
ED50 [1]: > 100 mg/kg
Time [2]: 2 h
inhibition [7]: Active

O=C1C=CC(=O)N1c1ccc(CCN2CC[C@]34CCCC[C@H]3[C@H]2Cc2ccc(O)cc24)cc1
Activity [8]: inactive
inhibition [4]: Active
IC50 [9]: 5.3 nM
IC50 [10]: 5.7 ×10⁻⁸ M
Ratio IC50 [11]: > 10
Ratio ED50 [12]: 4
ED50 [1]: 1.1 mg/kg
Time [5]: 30 min
Time [13]: 2 h
inhibition [14]: Active

CCOC(=O)CCC(=O)Nc1ccccc1CCN1CC[C@]23CCCC[C@H]2[C@H]1Cc1ccc(O)cc13
ED50 [1]: > 100 mg/kg
Time [2]: 1 h
inhibition [3]: Active

CCOC(=O)/C=C/C(=O)Nc1ccccc1CCN1CC[C@]23CCCC[C@H]2[C@H]1Cc1ccc(O)cc13
ED50 [1]: > 150 mg/kg

CCOC(=O)CCC(=O)Nc1cccc(CCCN2CC[C@]34CCCC[C@H]3[C@H]2Cc2ccc(O)cc24)c1
ED50 [1]: 77.9 mg/kg
Time [5]: 30 min
Time [2]: 1 h
inhibition [3]: Active

CCOC(=O)/C=C/C(=O)Nc1ccccc1CCCN1CC[C@]23CCCC[C@H]2[C@H]1Cc1ccc(O)cc13
ED50 [1]: 84 mg/kg
Time [5]: 15 min
Time [15]: 2 h
inhibition [16]: Active

CC(=O)Oc1ccc2c(c1)[C@@]13CCCC[C@H]1[C@@H](C2)N(CCCc1cccc(N2C(=O)C=CC2=O)c1)CC3
ED50 [1]: > 100 mg/kg
Time [2]: 2 h
inhibition [7]: Active

CCOC(=O)/C=C\C(=O)Nc1ccccc1CCCN1CC[C@]23CCCC[C@H]2[C@H]1Cc1ccc(O)cc13
ED50 [1]: > 100 mg/kg
Time [2]: 2 h
inhibition [7]: Active

CCOC(=O)/C=C\C(=O)Nc1cccc(CCN2CC[C@]34CCCC[C@H]3[C@H]2Cc2ccc(O)cc24)c1
inhibition [4]: Active
ED50 [1]: 2.3 mg/kg
Time [5]: 60 min
Time [17]: 3 h

CN1CC[C@]23c4c5ccc(O)c4O[C@H]2[C@@H](O)C=C[C@H]3[C@H]1C5.CN1CC[C@]23c4c5ccc(O)c4O[C@H]2[C@@H](O)C=C[C@H]3[C@H]1C5.O=S(=O)(O)O
ED50 [1]: 4.9 mg/kg
Time [5]: 30 min

O=C1C=CC(=O)N1c1cccc(CCN2CC[C@]34CCCC[C@H]3[C@H]2Cc2ccc(O)cc24)c1
inhibition [4]: Active
ED50 [1]: 11.4 mg/kg
Time [5]: 30 min
Time [6]: 2 h

CC(=O)Oc1ccc2c(c1)[C@@]13CCCC[C@H]1[C@@H](C2)N(CCc1ccccc1N1C(=O)C=CC1=O)CC3
ED50 [1]: 11.7 mg/kg
Time [5]: 30 min
Time [6]: 2 h
